This is a sample that favours compounds with a hit; in the whole collection about 1.9% have one here.
ZTA counter – ZTA (EBV) inhibition in EBNA-1 counter-screen | ZTA-DNA binding, fluorescence polarization | inhibition, % at 11 µM | actives 0.15% (n = 320,000) | P03206; in the data active = inhibition above about 33%
Target sequence (P03206 whole entry, looked up): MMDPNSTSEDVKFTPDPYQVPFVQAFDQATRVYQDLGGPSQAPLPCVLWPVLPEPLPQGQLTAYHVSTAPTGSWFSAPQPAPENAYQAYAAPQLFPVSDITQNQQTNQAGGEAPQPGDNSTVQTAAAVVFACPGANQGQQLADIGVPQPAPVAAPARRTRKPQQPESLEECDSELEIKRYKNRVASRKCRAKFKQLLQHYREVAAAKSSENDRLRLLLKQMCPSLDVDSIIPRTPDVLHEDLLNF
EBNA-1 inhibitor – EBNA-1 DNA-binding inhibitors, primary screen, biochemical, fluorescence polarization | actives 0.34% (n = 300,000) | AID 1950, 2009 | inhibition, % at 14.8 µM; in the data active = inhibition above about 28%
PP1 counter – PP1-alpha phosphatase inhibitors, primary screen, counter-screen for PP5 inhibitor project, biochemical, fluorescence, OMFP substrate, single point. Serine/threonine-protein phosphatase PP1-alpha catalytic subunit (Homo sapiens), P62136. purified PP1alpha. inhibition, % at 6.7 µM. actives 0.9% (n = 320,000);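 active = inhibition above the mean inhibition of all tested compounds plus 3 SD, computed separately for each screening campaign, cut at about 15% in these data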
Target sequence (P62136 whole entry, looked up): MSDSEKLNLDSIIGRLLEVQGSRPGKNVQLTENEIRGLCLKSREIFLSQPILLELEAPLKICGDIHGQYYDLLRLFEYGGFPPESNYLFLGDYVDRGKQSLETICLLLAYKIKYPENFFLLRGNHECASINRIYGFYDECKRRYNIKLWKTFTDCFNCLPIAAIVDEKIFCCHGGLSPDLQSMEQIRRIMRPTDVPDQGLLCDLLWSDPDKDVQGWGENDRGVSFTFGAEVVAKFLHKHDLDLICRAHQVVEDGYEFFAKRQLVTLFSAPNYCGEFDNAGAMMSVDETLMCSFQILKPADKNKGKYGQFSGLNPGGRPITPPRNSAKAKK
HCV NS3 hel inh – inhibitors of HCV NS3 helicase, primary screen, biochemical, Cy5 molecular beacon fluorescence; NS3 helicase DNA unwinding; inhibition, % at 10.9 µM; actives 0.56% (n = 290,000); AID 1800, 2009;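 active = inhibition above the mean of all tested compounds plus 3 SD, set per campaign, cut at about 35% in these data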
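Assay system: hepatitis C virus NS3 helicase domain fragment enzyme. Also added: annealed dual-labelled DNA beacon duplex, ATP-started. Timing: 1 h reaction at 25 °C, ATP-initiated. Technique: Cy5 fluorescence at 0 and 60 min, beacon hairpin quenching. Evaluation: % inhibition of unwinding. Replication: one well per compound.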
HCV core dimer – inhibitors of HCV core protein dimerization, primary screen, biochemical, TR-FRET, high-throughput. TR-FRET GST/Flag-core106 dimerization, 1536-well. inhibition, % at 5 µM. actives 0.33% (n = 300,000);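 active = inhibition above the mean of all tested compounds plus 3 SD, set per screening campaign, cut at about 45% in these data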
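Material: GST/Flag-tagged HCV core106 proteins. Incubation: 4 h, 22.5 °C incubation. Read-out basis: inhibition (%) from 671 over 617 nm ratio. Measured by: TR-FRET, excitation 340 nm, emission 617 and 671 nm.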
Numbers stand for hits; 0 = inactive; - = not tested or not shown; ! = repeats disagree.

SMILES	ZTA counter	EBNA-1 inhibitor	PP1 counter	HCV NS3 hel inh	HCV core dimer
CC(=O)Nc1ccc(NC(=O)C(=O)N/N=C/c2cccnc2)cc1	0	0	0	0	0
COc1ccc(CNC(=O)CN(Cc2ccccc2)C(=O)CCC(=O)Nc2ccccn2)cc1	0	0	0	0	0
CCCOc1nc(SCCC)nc2c1cnn2-c1ccccc1	0	0	0	0	0
COc1ccccc1NC(=O)c1c(N=Cc2cccc([N+](=O)[O-])c2)cnn1C	0	0	0	0	0
NCCCC[C@H]1CNC(=O)C(=O)N1CCCCC1CCCCC1	0	0	0	-	0
Cc1cc(C)c(NC(=O)C2CCCO2)c(C)c1NC(=O)C1CCCO1 (stereo not given)	0	0	0	0	0
N#Cc1cc(Oc2cccc3cccnc23)c(-n2nnc3ccccc32)cc1C#N	0	0	16	0	0
O=C(O)c1cccc2c(-c3ccccc3)c(-c3ccccc3)[nH]c12	0	0	15	0	0
COc1ccc2oc(=O)c(/C(C)=N/Nc3nc(-c4cc(C)ccc4C)cs3)cc2c1	0	0	0	0	55.6
CCn1c(SCC(=O)Nc2ccc3c(c2)c2ccccc2n3CC)nnc1-c1ccco1	0	0	0	0	65
Cc1ccc(-c2nn(-c3ccccc3)cc2/C=C(\C#N)C(=O)NCc2ccccc2)cc1	0	0	0	0	0
COC(=O)c1cc(COc2ccc3c(c2)oc(=O)c2ccccc23)c(C)o1	0	0	0	0	51
CC(=O)Oc1ccc2nc(/C=C/c3ccccc3)oc(=O)c2c1	0	0	0	0	0
CCOC(=O)C1CCN(C(=S)Nc2ccc(CC)cc2)CC1	0	0	0	0	0
CCN(CC)S(=O)(=O)c1ccc2c(c1)nc(CCC(=O)Nc1ccc3c(c1)OCO3)n2CC	0	0	15	0	0
COc1cc(C2Nc3cccc4cccc(c34)N2)cc(OC)c1O	0	0	36	0	0
COc1cccc(/C=N/Nc2nc(Nc3ccc([N+](=O)[O-])cc3)nc(N3CCCC3)n2)c1O	0	0	15.5	0	0
COc1cc(-c2cc(C(=O)Nc3ccccc3N3CCOCC3)c3ccccc3n2)cc(OC)c1OC	0	0	0	0	0
Cc1ccc(OCc2nnc(NC(=O)c3cccnc3)s2)cc1	0	0	0	0	0
CCc1ccccc1NC(=O)COc1ccc(N2CC(C(N)=O)CC2=O)cc1 (stereo not given)	0	0	0	0	0
Cc1ccccc1N(CC(=O)NC1CCCCC1)C(=O)CCC(=O)Nc1nccs1	0	0	17	0	0
Cc1ccccc1NC(=O)COC(=O)Cc1ccsc1	0	0	0	0	0
COc1ccc(N2CSC3=C(C#N)C(c4cc(OC)c(OC)cc4OC)CC(=O)N3C2)c(OC)c1 (stereo not given)	0	0	0	66	0
Cc1occc1-c1nnc(-c2cc([N+](=O)[O-])cc([N+](=O)[O-])c2)o1	0	0	0	0	49
Cc1nc(SCC(=O)Nc2ccccc2C(F)(F)F)c(C#N)c(C)c1CC(=O)c1ccc(Br)cc1	0	0	0	0	0
SMILES	ZTA counter	EBNA-1 inhibitor	PP1 counter	HCV NS3 hel inh	HCV core dimer
COc1ccc(CNC(=O)CN2C(=O)c3ccc([N+](=O)[O-])cc3C2=O)cc1	0	0	0	0	0
CCOc1ccc(S(=O)(=O)n2nc(C)cc2C)cc1	0	0	0	0	0
Cc1nn(-c2ccccc2)c(N2CCCC2)c1/C=N/NC(=S)Nc1ccc(F)cc1	0	0	0	-	0
Cc1nc(NC(=O)/C=C/c2ccco2)sc1C	0	0	0	0	0
CCOC(=O)c1cc(-c2ccccc2)sc1NC(=O)CN1C(=O)NC(CC)(c2ccc(F)cc2)C1=O (stereo not given)	0	0	0	0	0
O=C(NCCC1=CCCCC1)c1c(O)nc2ccccn2c1=O	0	0	15	0	0
Cc1cc(C)cc(-n2c3nc4ccccc4nc3c3c(=O)n(Cc4ccco4)cnc32)c1	0	0	20	43	60
O=C(CN1CCN(c2nc(-c3ccc(Cl)cc3)cs2)CC1)NCc1ccco1	0	0	16	0	0
CCc1ccccc1N(C(=O)c1snc(C(N)=O)c1N)C(C(=O)NCC1CCCO1)c1ccc(N(C)C)cc1 (stereo not given)	-	-	-	0	-
COC(=O)C1=C(CN2CCc3ccccc32)NC(=O)NC1c1cc(C)ccc1C (stereo not given)	0	0	15	0	0
N=C1/C(=C\c2ccc(-c3cc(Cl)cc(Cl)c3)o2)C(=O)N=C2SC=C(c3ccccc3)N12	0	0	0	0	48.6
CCN(Cc1ccccc1)S(=O)(=O)c1cc2[nH]c(=O)c(=O)[nH]c2cc1C	0	0	0	0	0
O=C(/C=C/c1cccc([N+](=O)[O-])c1)Nc1ccccn1	0	0	0	0	0
COC(=O)c1cc(-c2ccc(F)cc2)n(-c2ccccc2)n1	0	0	0	0	0
O=C(CC1S/C(=N/N=C/c2cccs2)NC1=O)Nc1ccc(Cl)cc1 (stereo not given)	0	0	17.0	0	0
COc1cccc(-n2c(SCC(=O)NCC3CCCO3)nc3c([nH]c4ccccc43)c2=O)c1 (stereo not given)	0	0	0	0	0
O=C(Nc1ccc(OC(F)(F)F)cc1)C1CCCN(C(=O)c2ccc(Cl)cc2)C1 (stereo not given)	0	-	0	-	-
O=c1c(-c2nnc(SCc3ccc(Cl)cc3Cl)o2)cccn1Cc1ccccc1	0	0	15.6	0	0
O=S(=O)(Nc1cccc(-c2cn3cccnc3n2)c1)c1ccc(-c2ccccc2)cc1	0	0	0	0	50
COc1ccc(/C=C/C(=O)NC(=S)NNC(=O)c2cccnc2)cc1	0	0	16	0	0
CC(=O)c1ccc2c(c1)C1C=CCC1C(c1ccc(S(=O)(=O)N3CCOCC3)cc1)N2 (stereo not given)	0	0	0	0	79
O=C(O)c1cc(O)c2c(c1)[C@H]([C@H]1c3cc(C(=O)O)cc(O)c3C(=O)c3c(O[C@@H]4O[C@H](CO)[C@@H](O)[C@H](O)[C@H]4O)cccc31)c1cccc(OC3O[C@H](CO)[C@@H](O)[C@H](O)[C@H]3O)c1C2=O (stereo not given in full)	0	94	86	-	0
Cc1ccc(S(=O)(=O)c2cc3c(=O)n4ccccc4nc3n(Cc3ccco3)c2=N)cc1C	0	0	0	0	70.2
CC(NC(=O)c1cccc(Cl)c1)C1CC2CCC1C2 (stereo not given)	0	0	0	0	0
CN(C)CCCN(C(=O)c1cc(-c2cccs2)nc2ccccc12)c1nc2c(F)cccc2s1	0	0	0	0	0

Assay outcomes (PubChem BioAssay)
